Assay results from ChEMBL document CHEMBL5303300, “EUbOPEN Chemogenomics Library - Multiplex” (2023).
“And” between values parts separate entries of the source, which are not always exact repeats. Equal entries are not always repeated.

How the values were obtained:
[1] = tested on: Fibroblast; assay: Multiplex assay against human fibroblast; assay type: toxicity, cell-based; details: number of replicates 2
How it was run: (§1)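 Imaging took place on a CQ1 microscope at 37°C and 5% CO2 once compound had been added to live cells stained at seeding with Hoechst33342, BioTracker Green Microtubule Cytoskeleton Dye, MitoTracker Red and Annexin V Alexa Fluor 680. CellPathfinder machine-learning gating classed cells as Hoechst high-intensity objects or normal cells, classed normal cells as having healthy, pyknosed or fragmented nuclei, and classed pyknosed cells as mitotic or apoptotic. Tubulin, mitochondrial-mass and membrane-permeability phenotypes are per cents of the healthy-nucleus cells.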

[2] = tested on: U2OS; assay: Multiplex assay against U2OS; assay type: toxicity, cell-based; details: human, number of replicates 2; how it was run: as §1
[3] = 24 h, 1 µM, compound concentration 1 uM
[4] = 24 h, 10 µM, compound concentration 10 uM
[5] = 48 h, 1 µM, compound concentration 1 uM
[6] = 48 h, 10 µM, compound concentration 10 uM
[7] = 12 h, 1 µM, compound concentration 1 uM
[8] = 12 h, 10 µM, compound concentration 10 uM

Cn1cc(-c2ccc(N(C(=O)NCc3ccccc3)[C@H]3CC[C@H](Nc4ccc(C#N)cn4)CC3)cc2)ccc1=O
Population Mitotic Cells (%) [1, 3]: 61% and 51% | Population Normal (%) [1, 3]: 99% | Population Pyknosed Nuclei (%) [1, 3]: 14% and 20% | Population Tubulin-Different-Phenotype (%) [1, 3]: 11% | Total Cell Count [1, 3]: 149 and 180 | Population Apoptotic (%) [1, 4]: 54% and 81% | Population Fragmented Nuclei (%) [1, 4]: 10% | Population Healthy Nuclei (%) [1, 4]: 44% and 47% | Population Hoechst High Intensity Objects (%) [1, 4]: 0% | Population Membrane Permeable-Phenotype (%) [1, 4]: 18% | Population Mitochondria Different-Phenotype (%) [1, 4]: 7% and 5% | Population Mitotic Cells (%) [1, 4]: 45% and 18% | Population Normal (%) [1, 4]: 99% | Population Pyknosed Nuclei (%) [1, 4]: 44% and 42% | Population Tubulin-Different-Phenotype (%) [1, 4]: 79% and 63% | Total Cell Count [1, 4]: 231 and 271 | Population Apoptotic (%) [1, 5]: 76% and 60% | Population Fragmented Nuclei (%) [1, 5]: 17% and 16% | Population Healthy Nuclei (%) [1, 5]: 68% | Population Hoechst High Intensity Objects (%) [1, 5]: 0% | Population Membrane Permeable-Phenotype (%) [1, 5]: 5% and 2% | Population Mitochondria Different-Phenotype (%) [1, 5]: 0% | Population Mitotic Cells (%) [1, 5]: 23% and 39% | Population Normal (%) [1, 5]: 100% | Population Pyknosed Nuclei (%) [1, 5]: 13% and 15% | Population Tubulin-Different-Phenotype (%) [1, 5]: 8% and 5% | Total Cell Count [1, 5]: 154 and 186 | Population Apoptotic (%) [1, 6]: 71% and 83% | Population Fragmented Nuclei (%) [1, 6]: 8% and 15% | Population Healthy Nuclei (%) [1, 6]: 36% and 28% | Population Hoechst High Intensity Objects (%) [1, 6]: 0% and 1% | Population Membrane Permeable-Phenotype (%) [1, 6]: 26% and 22% | Population Mitochondria Different-Phenotype (%) [1, 6]: 8% and 2% | Population Mitotic Cells (%) [1, 6]: 28% and 16% | Population Normal (%) [1, 6]: 99% and 98% | Population Pyknosed Nuclei (%) [1, 6]: 54% and 56% | Population Tubulin-Different-Phenotype (%) [1, 6]: 78% and 65% | Total Cell Count [1, 6]: 233 and 237 | Population Apoptotic (%) [2, 7]: 50% and 60% | Population Healthy Nuclei (%) [2, 7]: 48% and 86% | Population Hoechst High Intensity Objects (%) [2, 7]: 0% | Population Membrane Permeable-Phenotype (%) [2, 7]: 0% and 3% | Population Mitochondria Different-Phenotype (%) [2, 7]: 5% and 3% | Population Mitotic Cells (%) [2, 7]: 50% and 39% | Population Normal (%) [2, 7]: 100% | Population Pyknosed Nuclei (%) [2, 7]: 14% and 12% | Population Tubulin-Different-Phenotype (%) [2, 7]: 55% and 75% | Population Apoptotic (%) [2, 8]: 93% and 59% | Population Fragmented Nuclei (%) [2, 8]: 16% and 12% | Population Healthy Nuclei (%) [2, 8]: 41% and 57% | Population Hoechst High Intensity Objects (%) [2, 8]: 0% | Population Membrane Permeable-Phenotype (%) [2, 8]: 20% and 21% | Population Mitochondria Different-Phenotype (%) [2, 8]: 33% and 16% | Population Normal (%) [2, 8]: 100% and 99% | Population Pyknosed Nuclei (%) [2, 8]: 41% and 30% | Population Tubulin-Different-Phenotype (%) [2, 8]: 40% and 48% | Population Apoptotic (%) [2, 3]: 66% and 60% | Population Healthy Nuclei (%) [2, 3]: 40% and 87% | Population Hoechst High Intensity Objects (%) [2, 3]: 0% | Population Membrane Permeable-Phenotype (%) [2, 3]: 0% and 3% | Population Mitochondria Different-Phenotype (%) [2, 3]: 0% and 1% | Population Mitotic Cells (%) [2, 3]: 33% and 40% | Population Normal (%) [2, 3]: 100% and 99% | Population Pyknosed Nuclei (%) [2, 3]: 19% and 9% | Population Tubulin-Different-Phenotype (%) [2, 3]: 63% and 79% | Population Apoptotic (%) [2, 4]: 90% and 75% | Population Fragmented Nuclei (%) [2, 4]: 8% and 11% | Population Healthy Nuclei (%) [2, 4]: 31% | Population Hoechst High Intensity Objects (%) [2, 4]: 0% | Population Membrane Permeable-Phenotype (%) [2, 4]: 36% and 21% | Population Mitochondria Different-Phenotype (%) [2, 4]: 27% and 46% | Population Mitotic Cells (%) [2, 4]: 9% and 24% | Population Normal (%) [2, 4]: 100% and 99% | Population Pyknosed Nuclei (%) [2, 4]: 60% and 56% | Population Tubulin-Different-Phenotype (%) [2, 4]: 36% and 69% | Population Apoptotic (%) [2, 5]: 85% and 68% | Population Healthy Nuclei (%) [2, 5]: 65% and 88% | Population Hoechst High Intensity Objects (%) [2, 5]: 0% | Population Membrane Permeable-Phenotype (%) [2, 5]: 2% and 1% | Population Mitochondria Different-Phenotype (%) [2, 5]: 0% | Population Mitotic Cells (%) [2, 5]: 14% and 31% | Population Normal (%) [2, 5]: 100% | Population Pyknosed Nuclei (%) [2, 5]: 11% and 8% | Population Tubulin-Different-Phenotype (%) [2, 5]: 70% and 85% | Population Apoptotic (%) [2, 6]: 78% and 88% | Population Fragmented Nuclei (%) [2, 6]: 30% and 10% | Population Healthy Nuclei (%) [2, 6]: 23% and 24% | Population Hoechst High Intensity Objects (%) [2, 6]: 0% and 2% | Population Membrane Permeable-Phenotype (%) [2, 6]: 40% and 37% | Population Mitochondria Different-Phenotype (%) [2, 6]: 40% and 37% | Population Mitotic Cells (%) [2, 6]: 21% and 11% | Population Normal (%) [2, 6]: 100% and 97% | Population Pyknosed Nuclei (%) [2, 6]: 45% and 65% | Population Tubulin-Different-Phenotype (%) [2, 6]: 40% and 52%
